The record followed here is ChEMBL document CHEMBL1671778, “Synthesis and serotonin transporter activity of 1,3-bis(aryl)-2-nitro-1-propenes as a new class of anticancer agents” (Bioorg Med Chem, 2011).

Active and inactive are the calls of the source. The rule behind the calls is not given here.

For data set [1], the target named is T1, Sodium-dependent serotonin transporter (Homo sapiens, UniProt P31645). Particulars: HEK293, at 1 µM.
Target sequence in this assay (P31645 whole entry, looked up): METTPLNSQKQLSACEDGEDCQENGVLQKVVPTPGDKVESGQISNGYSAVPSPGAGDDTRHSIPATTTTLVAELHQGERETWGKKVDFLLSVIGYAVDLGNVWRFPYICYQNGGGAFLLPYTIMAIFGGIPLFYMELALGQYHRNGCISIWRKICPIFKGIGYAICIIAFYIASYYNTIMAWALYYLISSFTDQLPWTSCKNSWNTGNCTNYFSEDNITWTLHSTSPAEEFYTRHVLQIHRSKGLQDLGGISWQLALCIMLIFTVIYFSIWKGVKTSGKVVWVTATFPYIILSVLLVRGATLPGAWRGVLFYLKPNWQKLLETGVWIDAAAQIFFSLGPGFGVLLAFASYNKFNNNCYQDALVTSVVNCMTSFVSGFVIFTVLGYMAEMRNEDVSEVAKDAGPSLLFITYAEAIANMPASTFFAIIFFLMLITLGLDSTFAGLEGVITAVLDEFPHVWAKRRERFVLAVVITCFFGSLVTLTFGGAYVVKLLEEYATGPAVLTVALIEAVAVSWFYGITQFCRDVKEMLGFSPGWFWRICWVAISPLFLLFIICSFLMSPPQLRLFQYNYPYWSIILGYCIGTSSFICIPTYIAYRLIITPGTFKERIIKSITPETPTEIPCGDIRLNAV
Data set [2] concerns the target T1, Sodium-dependent serotonin transporter. In words: Inhibition of [3H]-serotonin reuptake at human SERT expressed in HEK293 cells after 15 to 20 mins by fluorescence neurotransmitter transporter assay. Format: cell-based.
Target sequence in this assay (P31645 whole entry): as the sequence (P31645 whole entry, looked up) above
Data set [3] deals with DG-75. Briefly: Antiproliferative activity against human DG75 cells after 24 hrs Alamar blue assay. Format: functional, cell-based. The settings on record: DG-75, 24 h. In outline:
(§1)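 Alamar Blue viability: 1-5x10^4 cells/well treated 24 h, then Alamar Blue (pre-warmed) 4-6 h at 37 °C in the dark. Fluorescence read at 590 nm (excitation 544 nm), background of medium plus dye subtracted, untreated cells = 100% viability. Miconazole 10 µM as cell-death control. Range 1 µM-1 mM, triplicate on two independent days. pEC50 from non-linear sigmoidal regression.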

A further data set has as its system PBMC. Briefly: Cytotoxicity against human PBMC cells assessed as decrease in cell viability 10 or 50 uM after 24 hrs Alamar blue assay. It counts as cell-based. In outline: (§2)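 1-5x10^4 cells/200 µl given 10 or 50 µM for 24 h (MUTU-I, MDA-MB231, PBMC) or […]. Alamar Blue at 37 °C in the dark 4-6 h, then fluorescence read with 544/590 nm. Media-only background subtracted; untreated cells set as 100% viability. Mean of six points (triplicate, two independent days). PBMCs from a healthy donor, isolated by ficoll density separation.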

The test system of data set [4] is SH-SY5Y. In words: Cytotoxicity against human SH-SY5Y cells expressing human SERT assessed as decrease in cell viability after 48 hrs neutral red dye assay. It counts as functional, cell-based.
Data set [5] relates to SH-SY5Y. Briefly: Antiproliferative activity against human SH-SY5Y cells after 24 hrs Alamar blue assay. Format: functional, cell-based. The procedure, abridged:
as §1

In data set [6] the test system is HEK293. Briefly: Cytotoxicity against human HEK293 cells expressing human SERT assessed as decrease in cell viability after 48 hrs neutral red dye assay. Format: functional, cell-based. The settings on record: HEK293, 48 h. In outline: (§3)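 5x10^4 cells/well grown to sub-confluence (24-36 h), then exposed to compound 48 h. Neutral red dye 3+1 h, solubilised in 50% ethanol/1% acetic acid, absorbance 540 nm (690 nm background). Viability as percent of vehicle-treated cells; pEC50 by non-linear sigmoidal regression over 4 concentrations, triplicate on two independent days. Controls 30 mM sodium azide, 2% Triton-X. HEK293-hSERT cells kept in Geneticin, used up to 30 passages.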

The test system of data set [7] is DG-75. Briefly: Cytotoxicity against human chemoresistant DG75 cells expressing SERT assessed as decrease in cell viability 10 or 50 uM after 72 hrs Alamar blue assay. It counts as functional, cell-based. Particulars: for EC50: DG-75, 72 h. The procedure, abridged:
as §2

Data set [8] is described as follows: Induction of apoptosis in human chemosensitive MUTU-I cells assessed as formation of apoptotic bodies by propidium iodide FACS analysis. It counts as functional, cell-based.
In data set [9] the test system is HEK293. Briefly: Cytotoxicity against human HEK293 cells assessed as decrease in cell viability after 48 hrs neutral red dye assay. Particulars: HEK293, 48 h. Format: functional, cell-based. In outline: as §3
The subject of another data set is MDA-MB-231. In words: Cytotoxicity against human MDA-MB-231 cells assessed as decrease in cell viability 10 or 50 uM after 24 hrs Alamar blue assay. It counts as functional, cell-based. In outline: as §2
For data set [10], the system named is DG-75. In words: Induction of apoptosis in human chemoresistant DG75 cells assessed as formation of apoptotic bodies by propidium iodide FACS analysis. Format: functional, cell-based.
Data set [11] has as its target T1, Sodium-dependent serotonin transporter. Particulars: HEK293, at 100 µM.
Target sequence in this assay (P31645 whole entry, looked up): as above
A short description of data set [12]: Antiproliferative activity against human chemosensitive MUTU-I cells after 24 hrs Alamar blue assay. It counts as functional, cell-based. In outline:
as §1

Data set [13] has as its system MUTU-I. Briefly: Induction of apoptosis in human chemosensitive MUTU-I cells assessed as chromatin condensation and membrane bledding at 10 uM after 8 hrs. It counts as functional, cell-based. The procedure, abridged: (§4)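 Cells at 3x10^5 cells/mL exposed for 4 h or 8 h. 150 µl aliquots were cytocentrifuged onto slides (500 ×g, 2 min), air-dried, methanol-fixed, and stained with eosin Y and methylene blue. Morphology was examined by light microscopy at 60x.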

Data set [14] has as its target T2, Tyrosine-protein phosphatase non-receptor type 1 (Homo sapiens) (UniProt P18031).
T2 sequence (whole entry): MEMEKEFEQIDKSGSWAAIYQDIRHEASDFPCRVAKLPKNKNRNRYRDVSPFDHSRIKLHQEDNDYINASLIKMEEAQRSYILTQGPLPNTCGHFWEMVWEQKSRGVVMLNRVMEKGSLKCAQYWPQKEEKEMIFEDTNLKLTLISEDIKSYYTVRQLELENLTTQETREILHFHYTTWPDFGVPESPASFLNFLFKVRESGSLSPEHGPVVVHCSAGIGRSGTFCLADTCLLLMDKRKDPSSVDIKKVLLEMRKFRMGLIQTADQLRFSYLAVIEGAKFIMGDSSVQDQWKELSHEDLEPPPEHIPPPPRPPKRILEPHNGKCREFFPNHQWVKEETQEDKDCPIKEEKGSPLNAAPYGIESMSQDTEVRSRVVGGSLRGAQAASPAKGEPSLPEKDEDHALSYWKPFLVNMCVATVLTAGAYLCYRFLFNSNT
Briefly: Inhibition of human recombinant PTP1B in chemosensitive MUTU-I cells after 30 mins. Format: cell-based. The procedure, abridged: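 Recombinant PTP1B expressed in E. coli, incubated with compound and a phosphopeptide substrate for 30 min at 30 °C. Released phosphate detected by malachite green at 620 nm and quantified against a phosphate standard curve. Suramin as positive control.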

The next data set addresses Tubulin (Homo sapiens) (UniProt P68371+Q9H4B7+P0DPH7+P68366+Q13509+Q71U36+P04350+Q3ZCM7+P07437+P68363+Q9BQE3+Q6PEY2+Q13885+Q9BVA1+Q9BUF5). Briefly: Inhibition of tubulin polymerisation in human chemosensitive MUTU-I cells after 30 mins. Format: cell-based.
In data set [15] the test system is MUTU-I. In words: Induction of apoptosis in human chemosensitive MUTU-I cells assessed as chromatin condensation and membrane bledding at 10 uM after 4 hrs. Format: functional, cell-based. The procedure, abridged:
as §4

Data set [16] deals with MUTU-I. Briefly: Induction of apoptosis in human chemosensitive MUTU-I cells assessed as caspase 3/7 activation at 10 uM after 5 hrs. It counts as functional, cell-based. The procedure, abridged: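 Caspase 3/7 activity by homogeneous fluorogenic kit: 0.5x10^5 cells exposed to compound (10 µM) for 5 h, then 100 µl Z-DEVD-R110 substrate added. After 2 h, cleaved substrate measured at 521 nm (excitation 499 nm).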

Data set [17] in a line: Induction of apoptosis in human chemosensitive MUTU-I cells assessed as accumulation at pre-G1 phase at 10 uM by propidium iodide FACS analysis. Format: functional. In outline: (§5)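 750,000 MUTU-I cells per sample treated for the stated time, then harvested (300 ×g, 5 min), washed in ice-cold PBS and fixed overnight at 4 °C in 70% ethanol. Stained with RNase A and propidium iodide, 30 min at 37 °C in the dark. Flow cytometry counted 10,000 gated cells for cell-cycle phases. Taxol 10 µM as positive control.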

The subject of data set [18] is MUTU-I. Briefly: Induction of apoptosis in human chemosensitive MUTU-I cells assessed as induction of PARP cleavage at 10 uM after 4 hrs. It counts as functional, cell-based. In outline: (§6)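 PARP cleavage by Western blot: 5x10^6 cells pelleted (500 ×g, 5 min), washed, and lysed in Laemmli buffer with protease inhibitors. Lysates run on 8% SDS-PAGE, transferred to PVDF, and probed with anti-PARP detecting full-length 113 kDa and cleaved 85 kDa forms. HRP secondary antibody, chemiluminescence detection.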

Data set [19] deals with MUTU-I. In words: Induction of apoptosis in human chemosensitive MUTU-I cells assessed as accumulation at G2/M phase after 2 to 8 hrs by propidium iodide FACS analysis relative to taxol. Format: functional, cell-based. The procedure, abridged: as §5
Data set [20] has as its system MUTU-I. Briefly: Induction of apoptosis in human chemosensitive MUTU-I cells assessed as induction of PARP cleavage at 10 uM after 8 hrs. Format: functional, cell-based. In outline:
as §6

In data set [21] the test system is MUTU-I. Briefly: Induction of apoptosis in human chemosensitive MUTU-I cells assessed as caspase 3/7 activation at 10 uM after 4 hrs. It counts as functional, cell-based.
Data set [22] is described as follows: Cytotoxicity against human chemosensitive MUTU-I cells expressing SERT assessed as decrease in cell viability 10 or 50 uM after 24 hrs Alamar blue assay.

Regarding `CSc1ccc(CC(Cc2ccc(SC)cc2)NC=O)cc1`, the inhibition in data set [1] was 5%; in [11], 85%. Moreover, the IC50 in data set [2] was 15.7 µM. Besides, the EC50 is 5010 µM in the data set on DG-75 [3]; 31.6 µM in the data set on SH-SY5Y [4]; 31.6 µM in the data set on SH-SY5Y [5]; 100 µM in the data set on HEK293 [6]; 31.6 µM in the data set on DG-75 [7]; 13 µM in [8]. Moreover, the EC50 in the data set with HEK293 [9] was > 10000 µM; in the data set with DG-75 [10], 10 µM. In the data set on PBMC, the Activity entry was “Non-toxic”. Also, the result with DG-75 [7] and in the data set with MDA-MB-231 was Active.
On to `CSc1ccc(CC(N)Cc2ccc(SC)cc2)cc1`, for which the inhibition amounted to 50% in data set [1] and 98% in [11]. The molecule also showed an IC50 in [2] of 2.5 µM. Moreover, the EC50 was 25.1 µM with DG-75 [3]; 20 µM in the data set on SH-SY5Y [4]; 12.6 µM with SH-SY5Y [5]; 31.6 µM in the data set on HEK293 [6]; 25.1 µM in the data set with DG-75 [7]; 20 µM in the data set on HEK293 [9]. The molecule further gave an EC50 in [12] of 12.6 µM. In addition, the Activity entry in the data set with PBMC is given as “Toxic”.
With `O=[N+]([O-])/C(=C\c1ccc(Cl)cc1)Cc1ccc(Cl)cc1`, the result in the data set with MUTU-I [13], in the data set with MUTU-I [15], in the data set on MUTU-I [16], in the data set with MUTU-I [18], with MUTU-I [19] and with MUTU-I [20] was Active. In the data set with MUTU-I [21], the result was Active. Also, the inhibition result (in data set [14]; at Tubulin (Homo sapiens)) was “inactive” throughout. For the same molecule, the inhibition in data set [1] amounted to 0%; in data set [11], 23%. Also, the EC50 is 12.6 µM in the data set on DG-75 [3], 2.51 µM in the data set on SH-SY5Y [5] and 1 µM in data set [12]. Moreover, the Activity in data set [17] was found to be 41%.
For `O=[N+]([O-])/C(=C\c1ccc2c(c1)OCO2)Cc1ccc2c(c1)OCO2`, the outcome in the data set with MUTU-I [13], with MUTU-I [15], in the data set with MUTU-I [16], with MUTU-I [18], in the data set on MUTU-I [19] and in the data set on MUTU-I [20] was Active. Besides, in the data set with MUTU-I [21], the outcome was Active. Further, the inhibition entry (in data set [14]; on Tubulin (Homo sapiens)) was “inactive” in each case. The results for the inhibition in data set [1] and in data set [11] were 15% and 36%, respectively. The EC50 is 50.1 µM in the data set with DG-75 [3]; 15.8 µM with SH-SY5Y [4]; 31.6 µM with SH-SY5Y [5]; 12.6 µM with HEK293 [6]; 1 µM in the data set with DG-75 [7]; 7.94 µM in the data set on HEK293 [9]. For the same molecule, a half-maximal effect in data set [12] (EC50) was put at 3.16 µM. The Activity in data set [17] was determined as 30%.
`CC(=O)O[C@H]1C(=O)[C@@]2(C)[C@H]([C@H](OC(=O)c3ccccc3)[C@]3(O)C[C@H](OC(=O)[C@H](O)[C@@H](NC(=O)c4ccccc4)c4ccccc4)C(C)=C1C3(C)C)[C@]1(OC(C)=O)CO[C@@H]1C[C@@H]2O` [PACLITAXEL]: the outcome in the data set with MUTU-I [15], with MUTU-I [18] and in the data set with MUTU-I [21] was inactive. For the same molecule, the IC50 in [22] was found to be 0.01 µM.
With `NC(Cc1ccc(Cl)cc1)Cc1ccc(Cl)cc1`, the values for the EC50 (with DG-75 [3]; in the data set with SH-SY5Y [5]; in data set [12]) were 25.1 µM, 5.01 µM and 0.158 µM, respectively. The Activity entry in the data set on PBMC was “Toxic”.
